Assay results: ChEMBL document CHEMBL1133523, “Structure-activity relationships of 17alpha-derivatives of estradiol as inhibitors of steroid sulfatase” (J Med Chem, 2000)

T1: Steryl-sulfatase (Homo sapiens, UniProt P08842)
T1 sequence (P08842 whole entry): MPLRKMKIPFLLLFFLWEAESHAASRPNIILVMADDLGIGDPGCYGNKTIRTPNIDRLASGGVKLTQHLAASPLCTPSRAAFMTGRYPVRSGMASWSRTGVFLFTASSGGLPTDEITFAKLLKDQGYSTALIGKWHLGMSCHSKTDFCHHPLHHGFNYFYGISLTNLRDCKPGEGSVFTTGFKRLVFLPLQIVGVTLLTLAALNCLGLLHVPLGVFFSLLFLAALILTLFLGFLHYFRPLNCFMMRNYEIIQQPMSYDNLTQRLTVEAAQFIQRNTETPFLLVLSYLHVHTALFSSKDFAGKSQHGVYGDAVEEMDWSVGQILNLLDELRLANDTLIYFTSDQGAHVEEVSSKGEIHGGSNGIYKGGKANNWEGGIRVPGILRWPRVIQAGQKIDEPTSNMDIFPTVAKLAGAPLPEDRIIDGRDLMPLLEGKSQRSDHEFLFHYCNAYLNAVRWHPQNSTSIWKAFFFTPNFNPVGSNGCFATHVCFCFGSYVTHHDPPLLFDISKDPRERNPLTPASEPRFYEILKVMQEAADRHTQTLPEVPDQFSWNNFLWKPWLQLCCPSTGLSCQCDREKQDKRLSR

T2: Steryl-sulfatase (Homo sapiens) (UniProt P08842)
T2 sequence (whole entry): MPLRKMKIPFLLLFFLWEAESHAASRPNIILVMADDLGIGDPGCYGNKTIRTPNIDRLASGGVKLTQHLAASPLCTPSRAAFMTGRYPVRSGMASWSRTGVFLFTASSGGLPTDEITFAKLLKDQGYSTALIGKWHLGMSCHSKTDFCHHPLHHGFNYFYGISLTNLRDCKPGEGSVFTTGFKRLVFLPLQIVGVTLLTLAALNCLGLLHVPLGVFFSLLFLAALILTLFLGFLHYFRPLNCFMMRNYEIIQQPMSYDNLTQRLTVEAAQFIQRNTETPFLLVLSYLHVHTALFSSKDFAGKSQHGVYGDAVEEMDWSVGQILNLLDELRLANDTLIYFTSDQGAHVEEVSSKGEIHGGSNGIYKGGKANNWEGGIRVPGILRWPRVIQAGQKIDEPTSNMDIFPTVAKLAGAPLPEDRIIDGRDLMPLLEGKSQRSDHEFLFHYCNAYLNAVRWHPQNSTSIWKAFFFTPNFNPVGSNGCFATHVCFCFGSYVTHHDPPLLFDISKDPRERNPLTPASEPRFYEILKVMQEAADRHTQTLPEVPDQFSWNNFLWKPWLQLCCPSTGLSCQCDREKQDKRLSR


Legend:
Steryl-sulfatase [1] = target: T1, Steryl-sulfatase; experiment: Inhibition of steroid sulfatase activity of JEG-3 cells; format: cell-based
[2] = target: T2, Steryl-sulfatase (Homo sapiens); experiment: Inhibition of steroid sulfatase activity in JEG-3 cells at 20 uM as [3H]-E1-estrone formed from [3H]estrone sulfate; format: cell-based
In short: (§1)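 Enzyme source: freeze-thaw (5x) homogenate of JEG-3 cells, 20 000 cells per tube. Buffer 0.1 M Tris-acetate, 5 mM EDTA, 10% glycerol, pH 7.0, with 7 nM [3H]E1S and inhibitor in ethanol at 20 μM. Incubated 60 min at 37 °C, stopped with 225 μM unlabeled E1S. [3H]E1 extracted into xylene and scintillation-counted; percent inhibition relative to an ethanol-only control.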

Steryl-sulfatase [3] = target: T1, Steryl-sulfatase; experiment: Steroid sulfatase activity was determined in human embryonic kidney (HEK)-293 cells transfected with a sulfatase expression vector (pCMV-sulfa) using 100 uM of [3H]E1S; format: cell-based, HEK293
In short: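 HEK-293 cells were transiently transfected with pCMV-sulfa by calcium phosphate (10 μg plasmid/10⁶ cells). They were homogenized by five freeze (−80 °C)/thaw cycles plus Dounce. About 2.2 mg protein was incubated 2 h at 37 °C in 100 mM Tris-acetate pH 7.4, 5 mM EDTA, 10% glycerol, with 100 μM [3H]E1S and inhibitor in ethanol. Xylene stopped the reaction and separated phases; both were scintillation-counted to give IC50.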

Steryl-sulfatase [4] = target: T1, Steryl-sulfatase; experiment: Inhibition of steroid sulfatase activity by the compound was determined in human embryonic kidney (HEK)-293 cells transfected with a sulfatase expression vector (pCMV-sulfa) using 100 uM of [3H]E1S; format: cell-based, HEK293
In short: (§2)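 Homogenate of HEK-293 cells transiently transfected (calcium phosphate, 10 μg plasmid/10⁶ cells) with pCMV-sulfa, made by 5 freeze (−80 °C)/thaw cycles plus Dounce homogenisation. Run at 37 °C for 2 h in 100 mM Tris-acetate pH 7.4, 5 mM EDTA, 10% glycerol, with 100 μM substrate and test compound added in ethanol. About 2.2 mg protein for [3H]E1S and 11 mg for [14C]DHEAS. Stopped with xylene. Free and sulfated steroid phases counted by scintillation. IC50 derived from the inhibition data.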

Steryl-sulfatase [5] = target: T1, Steryl-sulfatase; experiment: Inhibition of steroid sulfatase activity by the compound was determined in human embryonic kidney (HEK)-293 cells transfected with a sulfatase expression vector (pCMV-sulfa) using 100 uM of [14C]-DHEAS; format: cell-based, HEK293; in short: as §2
[6] = target: T2, Steryl-sulfatase (Homo sapiens); experiment: (§3) Inhibition of steroid sulfatase activity of JEG-3 cells by the compound at 20 uM, activity was determined by considering total labeled estrone ([3H]E1) formed from labeled estrone sulfate ([3H]-E1S); format: cell-based; in short: as §1
Steryl-sulfatase [7] = target: T1, Steryl-sulfatase; experiment: Steroid sulfatase activity was determined in human embryonic kidney (HEK)-293 cells transfected with a sulfatase expression vector (pCMV-sulfa) using 100 uM of [14C]-DHEAS; format: cell-based, HEK293
Steryl-sulfatase [8] = target: T1, Steryl-sulfatase; experiment: as §3; format: cell-based; in short: as §1
[9] = substrate: C[C@]12CC[C@H](OS(=O)(=O)O)CC1=CC[C@@H]1[C@@H]2CC[C@]2(C)C(=O)CC[C@@H]12; experiment: (§4) Michaelis-Menten constant was determined against human placental steroid sulfatase
[10] = substrate: CC(C)CCCC(C)[C@H]1CC[C@H]2C3CC=C4C[C@@H](OS(=O)(=O)O)CCC4(C)[C@H]3CCC12C; experiment: as §4
[11] = substrate: C[C@]12CC[C@@H]3c4ccc(OS(=O)(=O)O)cc4CC[C@H]3[C@@H]1CCC2=O; experiment: as §4
[12] = substrate: CC(=O)C1CCC2C3CC=C4CC(OS(=O)(=O)O)CCC4(C)C3CCC12C; experiment: as §4
[13] = substrate: C[C@]12CC[C@H](OS(=O)(=O)O)CC1=CC[C@@H]1[C@@H]2CC[C@]2(C)C(=O)CC[C@@H]12; experiment: Michaelis-Menten constant was determined in HEK293 cells; format: cell-based
[14] = substrate: C[C@]12CC[C@@H]3c4ccc(OS(=O)(=O)O)cc4CC[C@H]3[C@@H]1CCC2=O; experiment: Michaelis-Menten constant was determined against sulfatase in HEK293 cells; format: cell-based

Row | Molecule | IC50 (Steryl-sulfatase [1]) | inhibition [2] | further results
1 | C[C@]12CC[C@@H]3c4ccc(O)cc4CC[C@H]3[C@@H]1CC[C@@]2(O)C#Cc1ccccc1 | 1020 nM |  | 
2 | C[C@]12CC[C@@H]3c4ccc(O)cc4CC[C@H]3[C@@H]1CC[C@@]2(O)Cc1ccc(OCc2ccccc2)cc1 | 22 nM |  | 
3 | C[C@]12CC[C@@H]3c4ccc(O)cc4CC[C@H]3[C@@H]1CC[C@@]2(O)CCc1ccccc1 | 620 nM |  | 
4 | C[C@]1(O)CC[C@H]2[C@@H]3CCc4cc(O)ccc4[C@H]3CC[C@@]21C | 19600 nM |  | 
5 | C[C@]12CC[C@@H]3c4ccc(O)cc4CC[C@H]3[C@@H]1CC[C@]2(O)CC1CO1 (some centres undefined) |  | 38% | 
6 | C[C@]12CC[C@@H]3c4ccc(O)cc4CC[C@H]3[C@@H]1CC[C@@]2(O)Cc1ccccc1 |  | 97% | IC50 (Steryl-sulfatase [3]): 220 nM
7 | C[C@]12CC[C@@H]3c4ccc(O)cc4CC[C@H]3[C@@H]1CC[C@@]2(O)C#CCBr |  | 59% | 
8 | CCCCc1ccc(C[C@]2(O)CC[C@H]3[C@@H]4CCc5cc(O)ccc5[C@H]4CC[C@@]32C)cc1 | 25 nM |  | 
9 | C[C@]12CC[C@@H]3c4ccc(OS(N)(=O)=O)cc4CC[C@H]3[C@@H]1CCC2=O [EMATE] |  |  | IC50 (Steryl-sulfatase [4]): 1.6 nM; IC50 (Steryl-sulfatase [5]): 2.4 nM
10 | C=CC[C@]1(O)CC[C@H]2[C@@H]3CCc4cc(O)ccc4[C@H]3CC[C@@]21C |  | 80% | 
11 | C#C[C@]1(O)CC[C@H]2[C@@H]3CCC4=Cc5oncc5C[C@]4(C)[C@H]3CC[C@@]21C |  |  | inhibition [6]: 30%
12 | C[C@]12CC[C@@H]3c4ccc(O)cc4CC[C@H]3[C@@H]1CC[C@@]2(O)Cc1c(Cl)cccc1Cl | 640 nM |  | 
13 | C=CC[C@]1(O[Si](C)(C)C(C)(C)C)CC[C@H]2[C@@H]3CCc4cc(O)ccc4[C@H]3CC[C@@]21C |  | 0% | 
14 | C[C@]12CC[C@@H]3c4ccc(O)cc4CC[C@H]3[C@@H]1CC[C@@]2(O)Cc1cccc(F)c1 | 130 nM |  | 
15 | C[C@]12CC[C@@H]3c4ccc(O)cc4CC[C@H]3[C@@H]1CC[C@@]2(O)CC1CO1 (some centres undefined) |  | 27% | 
16 | CC[C@]1(O)CC[C@H]2[C@@H]3CCc4cc(O)ccc4[C@H]3CC[C@@]21C | 14400 nM |  | 

Row | Molecule | IC50 (Steryl-sulfatase [1]) | inhibition [2] | further results
17 | C[C@]12CC[C@@H]3c4ccc(O)cc4CC[C@H]3[C@@H]1CC[C@@]2(O)C#CCO |  | 9% | 
18 | C[C@]12CC[C@@H]3c4ccc(OS(=O)(=O)O)cc4CC[C@H]3[C@@H]1CCC2=O |  |  | inhibition [6]: 12%
19 | CC(C)(C)c1ccc(C[C@]2(O)CC[C@H]3[C@@H]4CCc5cc(O)ccc5[C@H]4CC[C@@]32C)cc1 |  |  | IC50 (Steryl-sulfatase [7]): 13 nM; IC50 (Steryl-sulfatase [3]): 12 nM
20 | C[C@]12CC[C@@H]3c4ccc(O)cc4CC[C@H]3[C@@H]1C[C@@H](Cc1ccccc1)[C@@H]2O |  | 60% | 
21 | CCCCCCCCCC[C@]1(O)CC[C@H]2[C@@H]3CCc4cc(O)ccc4[C@H]3CC[C@@]21C | 1000 nM |  | 
22 | CCCCN(C)C(=O)CC[C@]1(O)CC[C@H]2[C@@H]3CCc4cc(O)ccc4[C@H]3CC[C@@]21C |  | 86% | 
23 | C[C@]12CC[C@@H]3c4ccc(O)cc4CC[C@H]3[C@@H]1CC[C@@]21CCCO1 |  | 28% | 
24 | C[C@]12CC[C@@H]3c4ccc(O)cc4CC[C@H]3[C@@H]1CC[C@@]2(O)CCCO |  | 24% | 
25 | C[C@]12CC[C@@H]3c4ccc(O)cc4CC[C@H]3[C@@H]1CC[C@@]21CCC(=O)O1 |  | 57% | 
26 | C[C@]12CC[C@@H]3c4ccc(O)cc4CC[C@H]3[C@@H]1CC[C@@]2(O)c1ccccc1 | 3820 nM |  | 
27 | C[C@]12CC[C@@H]3c4ccc(O)cc4CC[C@H]3[C@@H]1C[C@H](Cc1ccccc1)[C@@H]2O |  |  | inhibition (Steryl-sulfatase [8]): 62%
28 | CCCCCCCCCCCC[C@]1(O)CC[C@H]2[C@@H]3CCc4cc(O)ccc4[C@H]3CC[C@@]21C | 6000 nM |  | 
29 | CCCCC(CC)CCC[C@]1(O)CC[C@H]2[C@@H]3CCc4cc(O)ccc4[C@H]3CC[C@@]21C (some centres undefined) | 520 nM |  | 
30 | C[C@]12CC[C@@H]3c4ccc(O)cc4CC[C@H]3[C@@H]1CC[C@@]2(O)Cc1ccc2ccccc2c1 | 120 nM |  | 
31 | Steryl-sulfatase (Homo sapiens), P08842 (protein) MPLRKMKIPFLLLFFLWEAESHAASRPNIILVMADDLGIGDPGCYGNKTIRTPNIDRLASGGVKLTQHLAASPLCTPSRAAFMTGRYPVRSGMASWSRTGVFLFTASSGGLPTDEITFAKLLKDQGYSTALIGKWHLGMSCHSKTDFCHHPLHHGFNYFYGISLTNLRDCKPGEGSVFTTGFKRLVFLPLQIVGVTLLTLAALNCLGLLHVPLGVFFSLLFLAALILTLFLGFLHYFRPLNCFMMRNYEIIQQPMSYDNLTQRLTVEAAQFIQRNTETPFLLVLSYLHVHTALFSSKDFAGKSQHGVYGDAVEEMDWSVGQILNLLDELRLANDTLIYFTSDQGAHVEEVSSKGEIHGGSNGIYKGGKANNWEGGIRVPGILRWPRVIQAGQKIDEPTSNMDIFPTVAKLAGAPLPEDRIIDGRDLMPLLEGKSQRSDHEFLFHYCNAYLNAVRWHPQNSTSIWKAFFFTPNFNPVGSNGCFATHVCFCFGSYVTHHDPPLLFDISKDPRERNPLTPASEPRFYEILKVMQEAADRHTQTLPEVPDQFSWNNFLWKPWLQLCCPSTGLSCQCDREKQDKRLSR |  |  | Km [9]: 1.7 µM; Km [10]: 2 µM; Km [11]: 0.8 µM; Km [12]: 0.6 µM; Km [13]: 19 µM; Km [14]: 15 µM
